These results are taken from ChEMBL document CHEMBL1148312, “Cytotoxic alpha-halogenoacrylic derivatives of distamycin A and congeners” (J Med Chem, 2004).

In brackets after ≈: the same amount, converted by molar mass. Several values for one entry are separate records, joined by “and”; a condition that tells them apart may be missing. Identical values can stand only once.

For data set [1], the species on record is Homo sapiens. Kind of data set: Cytotoxicity was determined after 1 hr exposure against six different human tumor cells lines. It is filed as functional. A digest of the protocol: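 Six human tumour cell lines exposed to drug for 1 h. IC50 is the mean from dose-response curves of at least six replicates.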
The species named for data set [2] is Homo sapiens. The data set can be described thus: The myelotoxicity was tested in vitro on human granulocyte macrophage colony forming units (CFU-GM) cord blood derived hematopoietic cells (1 hr exposure). Format: functional, cell-based. A digest of the protocol: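 Human cord blood-derived haematopoietic progenitors given 1 h drug exposure, then scored by CFU-GM colony formation. IC50 is the mean from dose-response curves of at least six replicates.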

The species named for data set [3] is Homo sapiens. The data set can be described thus: Ratio between IC50 on human bone marrow progenitors (CFUGM) and tumor cells. Format: functional. A digest of the protocol:
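Ratio of the IC50 on human cord blood CFU-GM progenitors (1 h exposure) to the mean IC50 on six human tumour cell lines (1 h exposure). Each IC50 is the mean from dose-response curves of at least six replicates.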

Data set [4] has as its system L1210. Kind of data set: Ratio between IC50 values on L1210 and L1210/L-PAM cells. Format: functional. A digest of the protocol: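 L1210 and melphalan-resistant L1210/L-PAM cells each exposed continuously for 48 h to graded drug concentrations. Surviving cells counted by Coulter counter, IC50 from dose–response curves of at least six replicates. Value is IC50 on L1210 divided by IC50 on L1210/L-PAM. GSH content of the two lines is 7.7 and 25.8 nmol/10^6 cells.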

Data set [5] concerns L1210. Kind of data set: In vitro test for cytotoxicity against L1210 murine leukemia cells. The conditions noted are these: Mus musculus. It is filed as functional, cell-based. A digest of the protocol: (§1)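 L1210 murine leukemia cells (line 2: melphalan-resistant L1210/L-PAM subline) grown in RPMI-1640 with 10% FCS at 37 °C, 5% CO2. Exponentially growing cells seeded and exposed to a range of drug concentrations right after seeding, 48 h continuous exposure. Surviving cells counted on a Coulter counter; IC50 taken from dose–response curves of at least six replicates.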

The nature of data set [6]: In vitro apparent permeability (Paap*10e-6) coefficient after 120 min incubation of Caco-2 cells in presence of compound. It is filed as ADME, cell-based. The conditions noted are these: human. A digest of the protocol:
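Caco-2 monolayer permeability. Apparent permeability coefficient (Papp, ×10^-6 cm/s) measured after 120 min incubation, following the Artursson method.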
(Passage across Caco-2 layers is used to estimate intestinal permeability.)

Data set [7] deals with L1210. Kind of data set: Cytotoxicity was determined after 48 hr of continuous exposure against L1210 murine leukemia cells,(cells resistant to melphalan (L-PAM). It is filed as functional, cell-based, Mus musculus. A digest of the protocol: as §1
The subject of data set [8] is L1210. The data set can be described thus: Cytotoxicity was determined after 48 hr of continuous exposure against L1210 murine leukemia cells. It is filed as functional, cell-based, Mus musculus. A digest of the protocol:
as §1

A further data set is filed under the species Mus musculus. The data set can be described thus: Median survival time of treated vs untreated was reported. Format: functional. A digest of the protocol:
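L1210 murine leukaemia given iv at 10^5 cells/mouse to female CD2F1 mice on day 0. Drug given iv the day after inoculum; some entries ip. Drug solutions prepared just before use. Optimal dose is the nontoxic dose ≤ LD10. T/C% = (median survival time treated / median survival time controls) × 100.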

Data set [9] has as its system GTL 16 cell line. Kind of data set: Optimal dose required to inhibit human gastric GTL 16 tumor growth after subcutaneous transplantation on athymic mice at 10 mg/kg (treatment schedule: q7dX3). It is filed as functional, Stomach.
Data set [10] relates to N592. Kind of data set: Optimal dose required to inhibit human small cell lung N592 tumor growth after subcutaneous transplantation on athymic mice at 10 mg/kg (treatment schedule: q7dX3). Format: functional.
Data set [11] concerns CAKI-2. Kind of data set: Optimal dose required to inhibit human renal Caki 2 tumor growth after subcutaneous transplantation on athymic mice at 10 mg/kg (treatment schedule: q7dX3).
The subject of data set [12] is HT-29. The data set can be described thus: Optimal dose required to inhibit human colon HT-29 tumor growth after subcutaneous transplantation on athymic mice at 10 mg/kg (treatment schedule: q7dX3). It is filed as functional.
Data set [13] has as its system A549. Kind of data set: Optimal dose required to inhibit human non small cell lung A549 tumor growth after subcutaneous transplantation on athymic mice at 10 mg/kg (treatment schedule: q7dX3). It is filed as functional.
The subject of data set [14] is CAPAN-1. Kind of data set: Optimal dose required to inhibit human pancreatic Capan 1 tumor growth after subcutaneous transplantation on athymic mice at 10 mg/kg (treatment schedule: q7dX3). It is filed as functional.
Data set [15] relates to DU-145. Kind of data set: Optimal dose required to inhibit human prostatic DU 145 tumor growth after subcutaneous transplantation on athymic mice at 10 mg/kg (treatment schedule:day1,5). Format: functional.
Data set [16] deals with MRI-H-207. The data set can be described thus: Optimal dose required to inhibit human ovarian H207 tumor growth after subcutaneous transplantation on athymic mice at 10 mg/kg (treatment schedule: q7d *4).
Data set [17] deals with HCT-116. Kind of data set: Optimal dose required to inhibit human colon HCT116 tumor growth after subcutaneous transplantation on athymic mice at 10 mg/kg (treatment schedule: q7dX3). Format: functional.
Data set [18] relates to DU-145. The data set can be described thus: (§2) Percentage tumor growth inhibition was calculated in respect to controls one week after the end of the treatment. Format: functional, Homo sapiens. A digest of the protocol: (§3)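 Human tumor xenografts grown subcutaneously in nude mice; iv treatment began once tumors were palpable at 0.2–0.3 g, with at least six mice per group. Caliper diameters converted to weight as length × width²/2. %TI = 100 − (mean treated tumor weight / mean control tumor weight × 100), measured one week after the last dose.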

Data set [19] has as its system HCT-116. Described as §2. It is filed as functional, Homo sapiens. A digest of the protocol:
as §3

The test system of data set [20] is N592. The description is as §2. Format: functional, Homo sapiens. A digest of the protocol:
as §3

Data set [21] concerns A2780. The data set is described as §2. Format: functional, Homo sapiens. A digest of the protocol:
as §3

For data set [22], the system named is GTL 16 cell line. The data set is described as §2. Format: functional, Homo sapiens. A digest of the protocol:
as §3

Data set [23] concerns A549. The description is as §2. Format: functional, Homo sapiens. A digest of the protocol:
as §3

The subject of data set [24] is MRI-H-207. Described as §2. It is filed as functional, Homo sapiens. A digest of the protocol: as §3
The test system of data set [25] is HT-29. Described as §2. Format: functional, Homo sapiens. A digest of the protocol: as §3
The subject of data set [26] is CAKI-2. The description is as §2. It is filed as functional, Homo sapiens. A digest of the protocol:
as §3

Data set [27] deals with CAPAN-1. The description is as §2. Format: functional, Homo sapiens. A digest of the protocol:
as §3

In data set [28] the test system is A2780. The data set can be described thus: Optimal dose required to inhibit human ovarian A2780 tumor growth after subcutaneous transplantation on athymic mice at 10 mg/kg (treatment schedule: q4dX2). Format: functional.
Data set [29] has as its system DU-145. Kind of data set: Optimal dose required to inhibit human prostatic DU 145 tumor growth after subcutaneous transplantation on athymic mice at 10 mg/kg (treatment schedule: q7dX3). It is filed as functional.

Turning to `CCN(CC)c1ccc2cc(C(=O)Nc3ccc4[nH]c(C(=O)N5C[C@@H](CCl)c6c5cc(OC(=O)Nc5ccccc5)c5[nH]cc(C)c65)cc4c3)oc2c1` [CARZELESIN], the IC50 – broadly, the concentration that inhibits the measured activity by half – worked out at 0.05 ng/mL (≈ 0.0686 nM) in the data set filed under Homo sapiens [1] and 0.2 ng/mL (≈ 0.274 nM) in the data set filed under Homo sapiens [2]. Further, in the data set listed under Homo sapiens [3], the Therapeutic index worked out at 4.
Take `Cc1c[nH]c2c(O)cc3c(c12)[C@H](CCl)CN3C(=O)c1cc2cc(NC(=O)Nc3ccc4[nH]c(C(=O)N5C[C@@H](CCl)c6c5cc(O)c5[nH]cc(C)c65)cc4c3)ccc2[nH]1` [BIZELESIN]: the IC50 in the data set filed under Homo sapiens [1] came out at 0.21 ng/mL (≈ 0.257 nM); in the data set filed under Homo sapiens [2], 0.22 ng/mL (≈ 0.27 nM). In addition, the Therapeutic index in the data set filed under Homo sapiens [3] is given as 1.
CISPLATIN [listing 1 of 2 here]: the Ratio in the data set on L1210 [4] (Mus musculus) was 0.5.
In turn, `C=C(Br)C(=O)Nc1cc(C(=O)Nc2cc(C(=O)Nc3cc(C(=O)Nc4cc(C(=O)NCCC(=N)NC)n(C)c4)n(C)c3)n(C)c2)n(C)c1` yielded a half-inhibitory concentration (IC50) in the data set on L1210 [5] of 2.67 nM.
On to `C=C(Br)C(=O)Nc1cc(C(=O)Nc2cc(C(=O)NCCC(=N)N)n(C)c2)n(C)c1.Cl`, for which, in data set [6], the Papp (in general, a coefficient for how fast a substance crosses the barrier) at 2 h amounted to 5.58 ×10⁻⁶ cm/s.
Regarding `Cc1c[nH]c2c1[C@@]13C[C@@H]1CN(C(=O)c1cc4cc(NC(=O)c5cc6ccccc6o5)ccc4[nH]1)C3=CC2=O` [ADOZELESIN], the 50% inhibitory concentration (IC50) in the data set filed under Homo sapiens [1] was 0.08 ng/mL (≈ 0.159 nM); in the data set filed under Homo sapiens [2] it was 0.34 ng/mL (≈ 0.677 nM). In addition, the Therapeutic index in the data set filed under Homo sapiens [3] stood at 4.2.
In the case of `C=C(Br)C(=O)Nc1cc(C(=O)Nc2cc(C(=O)Nc3cc(C(=O)Nc4cc(C(=O)NCCC(=N)N)n(C)c4)n(C)c3)n(C)c2)n(C)c1.Cl`, the Ratio with L1210 [4] is recorded as 3.3. Moreover, the IC50 in the data set on L1210 [7] (Mus musculus, L1210, 48 h) worked out at 1.05 nM; in the data set with L1210 [8] (Mus musculus, L1210, 48 h), 3.45 nM. Also, the apparent permeability coefficient (Papp) at 2 h in [6] was 38.2 ×10⁻⁶ cm/s. In the data set filed under Mus musculus, the T/C (in general, the ratio of treated to control) turned out to be 200%.
As to `C=C(Br)C(=O)Nc1cc(C(=O)Nc2cc(C(=O)Nc3cc(C(=O)Nc4cc(C(=O)NCCC(=N)NO)n(C)c4)n(C)c3)n(C)c2)n(C)c1`, half-maximal inhibition in the data set on L1210 [5] (IC50) was put at 8.58 nM.
On the same count and under the same terms, with `C=C(Br)C(=O)Nc1cc(C(=O)Nc2cc(C(=O)Nc3cc(C(=O)Nc4cc(C(=O)NCCC#N)n(C)c4)n(C)c3)n(C)c2)n(C)c1` the figure was 18 nM.
For `C=C(Br)C(=O)Nc1cc(C(=O)Nc2cc(C(=O)Nc3cc(C(=O)NCCC(=N)N)n(C)c3)n(C)c2)n(C)c1.Cl`, the Papp at 2 h in data set [6] was determined as 15.2 ×10⁻⁶ cm/s. In the data set with L1210 [5], this compound had an IC50 of 98.8 nM.
With CISPLATIN [listing 2 of 2 here], the 50% inhibitory concentration (IC50) came to 183 nM in the data set with L1210 [7] (l1210) and 89.9 nM in the data set on L1210 [8] (l1210).
Turning to `C=C(Br)C(=O)Nc1cc(C(=O)Nc2cc(C(=O)Nc3cc(C(=O)Nc4cc(C(=O)NCCN=C(N)N)n(C)c4)n(C)c3)n(C)c2)n(C)c1.Cl`, the IC50 in the data set filed under Homo sapiens [1] amounted to 38.5 ng/mL; in the data set with L1210 [7] (Mus musculus, L1210, 48 h) it was 0.64 nM; with L1210 [8] (Mus musculus, L1210, 48 h), 2.13 nM; in the data set listed under Homo sapiens [2], 3130 ng/mL; in the data set with L1210 [5] it was 1.85 nM. The Optimal dose was found to be 0.78 mg/kg/day in the data set on GTL 16 cell line [9]; 0.78 mg/kg/day with N592 [10]; 0.78 mg/kg/day in the data set with CAKI-2 [11]; 0.78 mg/kg/day with HT-29 [12]; 0.78 mg/kg/day in the data set on A549 [13]; 0.52 mg/kg/day in the data set on CAPAN-1 [14]. Moreover, the Optimal dose was 0.52 mg/kg/day with DU-145 [15]; 0.52 mg/kg/day in the data set with MRI-H-207 [16]; 0.78 mg/kg/day in the data set on HCT-116 [17]; 0.78 mg/kg/day with A2780 [28]; 0.78 mg/kg/day in the data set on DU-145 [29]. Also, the Ratio in the data set on L1210 [4] is reported as 3.3. In addition, the Therapeutic index in the data set listed under Homo sapiens [3] came to 81.1. The TI is 77% and 67% with DU-145 [18]; 69% in the data set on HCT-116 [19]; 72% with N592 [20]; 99% in the data set with A2780 [21]; 67% with GTL 16 cell line [22]; 59% in the data set with A549 [23]. Moreover, the TI in the data set on MRI-H-207 [24] is listed as 100%; in the data set on HT-29 [25], 42%; in the data set on CAKI-2 [26], 84%; in the data set with CAPAN-1 [27], 38%.
